Experimental data taken from ChEMBL document CHEMBL5236592, “Induction of Ferroptosis in Glioblastoma and Ovarian Cancers by a New Pyrrole Tubulin Assembly Inhibitor” (J Med Chem, 2022).
Active and inactive are the calls of the source.

Key:
Type in all cases: functional, organism-based
Details in all cases: time 40.0 day
U-87MG ATCC [1] = test: Antitumor activity against human U-87 MG cells xenografted in BALB/C nu/nu mouse assessed as reduction in tumor growth at 25 mg/kg, ip administered every 2 days for 40 days
Method in brief: (§1)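 Female BALB/c nu/nu mice, 10 weeks old, 4 per group. Received subcutaneous U-87 MG or SKOV-3 cells (1 × 10^8 cells/mL, harvested in log phase). Dosed ip with 100 μL at 25 mg/kg every 2 days; controls got 100 μL saline on the same schedule. Sacrificed at 40 days; tumors weighed, volume = ab²/2. Tumor sections (6 μm, paraffin) stained by immunofluorescence for Ki67 or CD31 with Alexa Fluor 488 secondary.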

SK-OV-3 [2] = test: Antitumor activity against human SK-OV-3 cells xenografted in BALB/C nu/nu mouse assessed as reduction in tumor growth at 25 mg/kg, ip administered every 2 days for 40 days; method in brief: as §1
U-87MG ATCC [3] = test: Induction of ferroptosis-mediated antitumor activity against human U-87 MG cells xenografted in BALB/C nu/nu mouse assessed as increase in […] level in tumor at 25 mg/kg, ip administered every 2 days for 40 days by biochemical analysis
Method in brief: (§2)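 U-87 MG or SKOV-3 sc xenografts (1 × 10^8 cells/mL) in female BALB/c nu/nu mice, 4 per group. Given 25 mg/kg ip in 100 μL every 2 days, or saline. Tumors harvested on day 40 and assayed for LPO, MDA, lactic acid, total glutathione (GSH + GSSG), ATP and Fe2+.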

SK-OV-3 [4] = test: Induction of ferroptosis-mediated antitumor activity against human SK-OV-3 cells xenografted in BALB/C nu/nu mouse assessed as increase in malondialdehyde level in tumor at 25 mg/kg, ip administered every 2 days for 40 days by biochemical analysis; method in brief: as §2
SK-OV-3 [5] = test: Induction of ferroptosis-mediated antitumor activity against human SK-OV-3 cells xenografted in BALB/C nu/nu mouse assessed as reduction in total glutathione level in tumor at 25 mg/kg, ip administered every 2 days for 40 days by biochemical analysis; method in brief: as §2
SK-OV-3 [6] = test: Induction of ferroptosis-mediated antitumor activity against human SK-OV-3 cells xenografted in BALB/C nu/nu mouse assessed as reduction in ATP level in tumor at 25 mg/kg, ip administered every 2 days for 40 days by biochemical analysis; method in brief: as §2
SK-OV-3 [7] = test: Induction of ferroptosis-mediated antitumor activity against human SK-OV-3 cells xenografted in BALB/C nu/nu mouse assessed as increase in Fe2+ level in tumor at 25 mg/kg, ip administered every 2 days for 40 days; method in brief: as §2
Mus musculus [8] = test: Upregulation of Alfm1 mRNA expression in tumor of BALB/C nu/nu mouse xenografted with human U-87 MG cells at 25 mg/kg, ip administered every 2 days for 40 days by qPCR analysis
Method in brief: (§3)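 Female BALB/c nu/nu mice bearing sc U-87 MG or SKOV-3 xenografts were dosed ip at 25 mg/kg (100 μL) every 2 days, or given saline, and tumors were taken at day 40. RNA was extracted from about 20 mg of tissue. qPCR ran 40 cycles (95 °C 15 min; 94 °C 20 s; 60 °C 34 s) on a 69-gene panel. Fold change was by 2^–ΔΔCt, with ≥1.5 counted as increased.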

Mus musculus [9] = test: Upregulation of Fancd2 mRNA expression in tumor of BALB/C nu/nu mouse xenografted with human U-87 MG cells at 25 mg/kg, ip administered every 2 days for 40 days by qPCR analysis; method in brief: as §3
Mus musculus [10] = test: Upregulation of Cbs mRNA expression in tumor of BALB/C nu/nu mouse xenografted with human U-87 MG cells at 25 mg/kg, ip administered every 2 days for 40 days by qPCR analysis; method in brief: as §3
Mus musculus [11] = test: Upregulation of FTL mRNA expression in tumor of BALB/C nu/nu mouse xenografted with human U-87 MG cells at 25 mg/kg, ip administered every 2 days for 40 days by qPCR analysis; method in brief: as §3
Mus musculus [12] = test: Upregulation of Htra2 mRNA expression in tumor of BALB/C nu/nu mouse xenografted with human U-87 MG cells at 25 mg/kg, ip administered every 2 days for 40 days by qPCR analysis
Method in brief: (§4)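 Female BALB/c nu/nu mice, 10 weeks old, 4 per group. Inoculated s.c. with 1 × 10^8 cells/mL of log-phase U-87 MG or SKOV-3 cells. Dosed i.p. with 100 μL at 25 mg/kg every 2 days; controls got 100 μL saline. Tumors harvested on day 40. RNA extracted from about 20 mg of tissue. qPCR panel of 69 genes, 40 cycles (94 °C 20 s, 60 °C 34 s). Analysed by 2–ΔΔCt; fold ≥1.5 taken as increased.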

Mus musculus [13] = test: Upregulation of ALOX5 mRNA expression in tumor of BALB/C nu/nu mouse xenografted with human SK-OV-3 cells at 25 mg/kg, ip administered every 2 days for 40 days by qPCR analysis; method in brief: as §3
Mus musculus [14] = test: Upregulation of Gss mRNA expression in tumor of BALB/C nu/nu mouse xenografted with human SK-OV-3 cells at 25 mg/kg, ip administered every 2 days for 40 days by qPCR analysis; method in brief: as §4
Mus musculus [15] = test: Upregulation of Gclm mRNA expression in tumor of BALB/C nu/nu mouse xenografted with human SK-OV-3 cells at 25 mg/kg, ip administered every 2 days for 40 days by qPCR analysis; method in brief: as §3
Mus musculus [16] = test: Upregulation of Ttc35 mRNA expression in tumor of BALB/C nu/nu mouse xenografted with human SK-OV-3 cells at 25 mg/kg, ip administered every 2 days for 40 days by qPCR analysis; method in brief: as §4
Mus musculus [17] = test: Upregulation of Sat1 mRNA expression in tumor of BALB/C nu/nu mouse xenografted with human SK-OV-3 cells at 25 mg/kg, ip administered every 2 days for 40 days by qPCR analysis; method in brief: as §4
SK-OV-3 [18] = test: Antitumor activity against human SK-OV-3 cells xenografted in BALB/C nu/nu mouse assessed as reduction in Ki67 expression in tumor at 25 mg/kg, ip administered every 2 days for 40 days by immunofluoresence staining based assay; method in brief: as §1
SK-OV-3 [19] = test: Antitumor activity against human SK-OV-3 cells xenografted in BALB/C nu/nu mouse assessed as reduction in CD31 expression in tumor at 25 mg/kg, ip administered every 2 days for 40 days by immunofluoresence staining based assay; method in brief: as §1
U-87MG ATCC [20] = test: Induction of ferroptosis-mediated antitumor activity against human U-87 MG cells xenografted in BALB/C nu/nu mouse assessed as reduction in GPX4 protein expression in tumor at 25 mg/kg, ip administered every 2 days for 40 days by immunofluoresence staining based assay
Method in brief: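 Xenografts of U-87 MG or SKOV-3 (1 × 10^8 cells/mL, sc) in female BALB/c nu/nu mice, 4 per group. Treated ip at 25 mg/kg in 100 μL every 2 days versus saline, tumors collected at day 40. Paraffin sections (6 μm) were blocked at 37 °C for 30 min, then incubated with rabbit anti-GPX4 or anti-FTH1 and then Alexa Fluor 488 anti-rabbit, each for 45 min at 37 °C.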

Measured: Activity

COc1cc(C(=O)c2cn(-c3ncccn3)cc2-c2ccco2)cc(OC)c1OC
active: all assays above
